Experimental data as given in ChEMBL document CHEMBL3286116, “Synthesis, biological evaluation and structure-activity correlation study of a series of imidazol-based compounds as Candida albicans inhibitors” (Eur J Med Chem, 2014).
≈ marks a conversion by molar mass, not a printed value.

Key:
Candida albicans [1] = assay: Antifungal activity against Candida albicans ATCC 90028 after 48 hrs by CLSI broth microdilution method; assay type: functional; details: ATCC 90028, 48 h
Outline: (§1)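 Yeast CLSI broth microdilution (M27-A3). Compounds dissolved in DMSO at 100× the top test concentration, then diluted as serial two-fold dilutions in RPMI 1640 to final 0.125–64. Inoculum was 1.0–1.5 × 10^3 cells mL−1, incubated at 35 °C and read for growth at 48 h. MIC is the lowest concentration giving ≥50% growth inhibition versus growth control. Reported as the median of five replicates and as the geometric mean.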

Candida albicans [2] = assay: Antifungal activity against Candida albicans ATCC 20891 after 48 hrs by CLSI broth microdilution method; assay type: functional; details: ATCC 20891, 48 h; outline: as §1
Candida albicans [3] = assay: Antifungal activity against Candida albicans PMC 1011 after 48 hrs by CLSI broth microdilution method; assay type: functional; details: PMC 1011, 48 h; outline: as §1
Pichia kudriavzevii [4] = assay: Antifungal activity against Candida krusei DSM 6128 after 48 hrs by CLSI broth microdilution method; assay type: functional; details: DSM 6128, 48 h; outline: as §1
Pichia kudriavzevii [5] = assay: Antifungal activity against Candida krusei PMC 0613 after 48 hrs by CLSI broth microdilution method; assay type: functional; details: PMC 0613, 48 h; outline: as §1
Candida tropicalis [6] = assay: Antifungal activity against Candida tropicalis PMC 0910 after 48 hrs by CLSI broth microdilution method; assay type: functional; details: PMC 0910, 48 h; outline: as §1
Candida tropicalis [7] = assay: Antifungal activity against Candida tropicalis DSM 11953 after 48 hrs by CLSI broth microdilution method; assay type: functional; details: DSM 11953, 48 h; outline: as §1
Candida parapsilosis [8] = assay: Antifungal activity against Candida parapsilosis DSM 11224 after 48 hrs by CLSI broth microdilution method; assay type: functional; details: Lodderomyces parapsilosis, DSM 11224, 48 h; outline: as §1
Candida parapsilosis [9] = assay: Antifungal activity against Candida parapsilosis ATCC 22019 after 48 hrs by CLSI broth microdilution method; assay type: functional; details: Lodderomyces parapsilosis, ATCC 22019, 48 h; outline: as §1
Nakaseomyces glabratus [10] = assay: Antifungal activity against Candida glabrata PMC 0805 after 48 hrs by CLSI broth microdilution method; assay type: functional; details: PMC 0805, 48 h; outline: as §1
Nakaseomyces glabratus [11] = assay: Antifungal activity against Candida glabrata PMC 0807 after 48 hrs by CLSI broth microdilution method; assay type: functional; details: PMC 0807, 48 h; outline: as §1
Cryptococcus neoformans [12] = assay: Antifungal activity against Cryptococcus neoformans PMC 2123 after 72 hrs by CLSI broth microdilution method; assay type: functional; details: PMC 2123, 72 h
Outline: (§2)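 Cryptococcus neoformans tested by CLSI broth microdilution in RPMI 1640, with serial two-fold dilutions from DMSO stocks at 100× the top concentration, final 0.125–64. Inoculum was 1.0–1.5 × 10^3 cells mL−1 at 35 °C, with growth read at 72 h. MIC is the lowest concentration with ≥50% growth inhibition versus control. Median of five replicates, plus geometric mean.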

Cryptococcus neoformans [13] = assay: Antifungal activity against Cryptococcus neoformans PMC 2136 after 72 hrs by CLSI broth microdilution method; assay type: functional; details: PMC 2136, 72 h; outline: as §2
Cryptococcus neoformans [14] = assay: Antifungal activity against Cryptococcus neoformans PMC 2115 after 72 hrs by CLSI broth microdilution method; assay type: functional; details: PMC 2115, 72 h; outline: as §2
Cryptococcus neoformans [15] = assay: Antifungal activity against Cryptococcus neoformans PMC 2103 after 72 hrs by CLSI broth microdilution method; assay type: functional; details: PMC 2103, 72 h; outline: as §2
Cryptococcus neoformans [16] = assay: Antifungal activity against Cryptococcus neoformans PMC 2107 after 72 hrs by CLSI broth microdilution method; assay type: functional; details: PMC 2107, 72 h; outline: as §2
Cryptococcus neoformans [17] = assay: Antifungal activity against Cryptococcus neoformans PMC 2102 after 72 hrs by CLSI broth microdilution method; assay type: functional; details: PMC 2102, 72 h; outline: as §2
Cryptococcus neoformans [18] = assay: Antifungal activity against Cryptococcus neoformans DSM 11959 after 72 hrs by CLSI broth microdilution method; assay type: functional; details: DSM 11959, 72 h; outline: as §2
Cryptococcus neoformans [19] = assay: Antifungal activity against Cryptococcus neoformans PMC 2111 after 72 hrs by CLSI broth microdilution method; assay type: functional; details: PMC 2111, 72 h; outline: as §2
[20] = test system: Trichophyton mentagrophytes; assay: Antifungal activity against Trichophyton mentagrophytes DSM 4870 after 72 hrs by CLSI broth microdilution method; assay type: functional; details: DSM 4870, 72 h
Outline: (§3)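 Dermatophytes tested by CLSI broth microdilution for filamentous fungi (M38-A2). Serial two-fold dilutions of DMSO-dissolved compound in RPMI 1640, final 0.125–64. Inoculum was 0.4–5 × 10^4 CFU mL−1, incubated at 35 °C and read at 72 h. MIC80 is the lowest concentration giving ≥80% growth inhibition versus growth control. Median of five replicates, plus geometric mean.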

[21] = test system: Trichophyton mentagrophytes; assay: Antifungal activity against Trichophyton mentagrophytes PMC 6515 after 72 hrs by CLSI broth microdilution method; assay type: functional; details: PMC 6515, 72 h; outline: as §3
[22] = test system: Trichophyton mentagrophytes; assay: Antifungal activity against Trichophyton mentagrophytes PMC 6531 after 72 hrs by CLSI broth microdilution method; assay type: functional; details: PMC 6531, 72 h; outline: as §3
[23] = test system: Trichophyton mentagrophytes; assay: Antifungal activity against Trichophyton mentagrophytes PMC 6509 after 72 hrs by CLSI broth microdilution method; assay type: functional; details: PMC 6509, 72 h; outline: as §3
[24] = test system: Trichophyton mentagrophytes; assay: Antifungal activity against Trichophyton mentagrophytes PMC 6503 after 72 hrs by CLSI broth microdilution method; assay type: functional; details: PMC 6503, 72 h; outline: as §3
[25] = test system: Trichophyton mentagrophytes; assay: Antifungal activity against Trichophyton mentagrophytes PMC 6552 after 72 hrs by CLSI broth microdilution method; assay type: functional; details: PMC 6552, 72 h; outline: as §3
Nannizzia gypsea [26] = assay: Antifungal activity against Microsporum gypseum PMC 7303 after 72 hrs by CLSI broth microdilution method; assay type: functional; details: PMC 7303, 72 h; outline: as §3
Nannizzia gypsea [27] = assay: Antifungal activity against Microsporum gypseum PMC 7331 after 72 hrs by CLSI broth microdilution method; assay type: functional; details: PMC 7331, 72 h; outline: as §3
Nannizzia gypsea [28] = assay: Antifungal activity against Microsporum gypseum DSM 3824 after 72 hrs by CLSI broth microdilution method; assay type: functional; details: DSM 3824, 72 h; outline: as §3
Candida albicans [29] = assay: Antifungal activity against Candida albicans PMC 1040R after 48 hrs by CLSI broth microdilution method; assay type: functional; outline: as §1
Candida albicans [30] = assay: Antifungal activity against Candida albicans PMC 1041R after 48 hrs by CLSI broth microdilution method; assay type: functional; outline: as §1
Nakaseomyces glabratus [31] = assay: Antifungal activity against Candida glabrata PMC 0850R after 48 hrs by CLSI broth microdilution method; assay type: functional; outline: as §1
Nakaseomyces glabratus [32] = assay: Antifungal activity against Candida glabrata PMC 0851R after 48 hrs by CLSI broth microdilution method; assay type: functional; outline: as §1
Nakaseomyces glabratus [33] = assay: Antifungal activity against Candida glabrata PMC 0852R after 48 hrs by CLSI broth microdilution method; assay type: functional; outline: as §1
Nakaseomyces glabratus [34] = assay: Antifungal activity against Candida glabrata PMC 0853R after 48 hrs by CLSI broth microdilution method; assay type: functional; outline: as §1
Candida albicans [35] = assay: Antifungal activity against Candida albicans PMC 1042R after 48 hrs by CLSI broth microdilution method; assay type: functional; outline: as §1
[36] = Cytotoxicity against human A549 cells after 48 hrs by MTT assay; assay type: cell-based
Outline: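 A549 cells (ATCC CCL-185) seeded at 2 × 10^4/well in phenol-red-free RPMI 1640 with 10% FBS, L-glutamine, penicillin and streptomycin, at 37 °C and 5% CO2. Exposed 48 h to DMSO-dissolved compounds (final 16–256; at least five concentrations, triplicate). MTT added for 3–4 h, crystals solubilized, OD read at 570 nm. CC50 taken versus the DMSO control. Mean ± SD of two independent experiments.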

Candida albicans [37] = assay: Antifungal activity against Candida albicans ATCC 24433 after 48 hrs by CLSI broth microdilution method; assay type: functional; details: ATCC 24433, 48 h; outline: as §1
Candida albicans [38] = assay: Antifungal activity against Candida albicans ATCC 3153 after 48 hrs by CLSI broth microdilution method; assay type: functional; details: ATCC 3153, 48 h; outline: as §1
Candida albicans [39] = assay: Antifungal activity against Candida albicans ATCC 10231 after 48 hrs by CLSI broth microdilution method; assay type: functional; details: ATCC 10231, 48 h; outline: as §1
Candida albicans [40] = assay: Antifungal activity against Candida albicans ATCC 76615 after 48 hrs by CLSI broth microdilution method; assay type: functional; details: ATCC 76615, 48 h; outline: as §1
Candida albicans [41] = assay: Antifungal activity against Candida albicans ATCC 10261 after 48 hrs by CLSI broth microdilution method; assay type: functional; details: ATCC 10261, 48 h; outline: as §1

In the case of `O=C(OC(Cn1ccnc1)c1ccc(Cl)cc1)N1CCN(c2ccc(Cl)cc2)CC1` (stereo unspecified), the MIC50 (Candida albicans [1]) is reported as 0.5 µg/mL (≈ 1.12 µM), the MIC50 (Candida albicans [2]) is reported as 0.5 µg/mL (≈ 1.12 µM) and the MIC50 (Candida albicans [3]) is reported as 0.25 µg/mL (≈ 0.561 µM). For the same molecule, the MIC50 (Pichia kudriavzevii [4]) was 4 µg/mL (≈ 8.98 µM), the MIC50 (Pichia kudriavzevii [5]) was 1 µg/mL (≈ 2.25 µM) and the MIC50 (Candida tropicalis [6]) was 4 µg/mL (≈ 8.98 µM). For the same molecule, the MIC50 (Candida tropicalis [7]) was 4 µg/mL (≈ 8.98 µM), the MIC50 (Candida parapsilosis [8]) was 1 µg/mL (≈ 2.25 µM) and the MIC50 (Candida parapsilosis [9]) was 1 µg/mL (≈ 2.25 µM). The MIC50 (Nakaseomyces glabratus [10]) was 1 µg/mL (≈ 2.25 µM), the MIC50 (Nakaseomyces glabratus [11]) was 8 µg/mL (≈ 18 µM) and the MIC50 (Cryptococcus neoformans [12]) was 4 µg/mL (≈ 8.98 µM). The MIC50 (Cryptococcus neoformans [13]) was 4 µg/mL (≈ 8.98 µM), the MIC50 (Cryptococcus neoformans [14]) was 4 µg/mL (≈ 8.98 µM) and the MIC50 (Cryptococcus neoformans [15]) was 4 µg/mL (≈ 8.98 µM). It also gave an MIC50 (Cryptococcus neoformans [16]) of 4 µg/mL (≈ 8.98 µM), an MIC50 (Cryptococcus neoformans [17]) of 4 µg/mL (≈ 8.98 µM) and an MIC50 (Cryptococcus neoformans [18]) of 2 µg/mL (≈ 4.49 µM). For the same molecule, the MIC50 (Cryptococcus neoformans [19]) was 2 µg/mL (≈ 4.49 µM), the MIC80 [20] was 8 µg/mL (≈ 18 µM) and the MIC80 [21] was 4 µg/mL (≈ 8.98 µM). It also gave an MIC80 [22] of 8 µg/mL (≈ 18 µM), an MIC80 [23] of 8 µg/mL (≈ 18 µM) and an MIC80 [24] of 2 µg/mL (≈ 4.49 µM). For the same molecule, the MIC80 [25] was 1 µg/mL (≈ 2.25 µM), the MIC80 (Nannizzia gypsea [26]) was 2 µg/mL (≈ 4.49 µM) and the MIC80 (Nannizzia gypsea [27]) was 2 µg/mL (≈ 4.49 µM). For the same molecule, the MIC80 (Nannizzia gypsea [28]) was 8 µg/mL (≈ 18 µM), the MIC50 (Candida albicans [29]) was 32 µg/mL (≈ 71.9 µM) and the MIC50 (Candida albicans [30]) was 8 µg/mL (≈ 18 µM). The MIC50 (Nakaseomyces glabratus [31]) was 8 µg/mL (≈ 18 µM), the MIC50 (Nakaseomyces glabratus [32]) was 8 µg/mL (≈ 18 µM) and the MIC50 (Nakaseomyces glabratus [33]) was 4 µg/mL (≈ 8.98 µM). For the same molecule, the MIC50 (Nakaseomyces glabratus [34]) was 4 µg/mL (≈ 8.98 µM), the MIC50 (Candida albicans [35]) was 4 µg/mL (≈ 8.98 µM) and the CC50 at 48 h [36] was 82.2 µg/mL (≈ 185 µM). The MIC50 (Candida albicans [37]) was 1 µg/mL (≈ 2.25 µM), the MIC50 (Candida albicans [38]) was 0.5 µg/mL (≈ 1.12 µM) and the MIC50 (Candida albicans [39]) was 0.5 µg/mL (≈ 1.12 µM). The MIC50 (Candida albicans [40]) was 2 µg/mL (≈ 4.49 µM) and the MIC50 (Candida albicans [41]) was 0.5 µg/mL (≈ 1.12 µM).
